Published values from different studies.
Compare with care: the assays were run in different laboratories. ≈ marks a conversion by molar mass, not a printed value.

| SMILES | tested on | assay | system | setting | quantity | value |
| --- | --- | --- | --- | --- | --- | --- |
| C=CCCCNc1c2c([nH]c(=O)c1C(=O)OCC)CCC2 | Human immunodeficiency virus 1 | viral replication, inhibitor | IIIB | 72 h | EC50 | 45.4 µM |
| Cc1nc(Nc2ncc(C(=O)Nc3c(C)cccc3Cl)s2)cc(N2CC[C@H](O)C2)n1 | SU-DHL-5 | cell growth or viability, ATP luminescence |  | 10 µM, 72 h | inhibition | 98% |
| CC(C)(C#Cc1ccc(-c2ccc(Cl)c3c(NS(C)(=O)=O)nn(CC(F)(F)F)c23)c([C@H](CC2CC2)NC(=O)Cn2nc(C(F)(F)F)c3c2C(F)(F)[C@@H]2C[C@H]32)n1)S(C)(=O)=O | Human immunodeficiency virus 1 | viral replication, inhibitor |  |  | EC50 | 0.0009 µM |
| CO[C@H]1/C=C/O[C@@]2(C)Oc3c(C)c(O)c4c(O)c(c(/C=N/N5CCN(C)CC5)c(O)c4c3C2=O)NC(=O)/C(C)=C\C=C\[C@H](C)[C@H](O)[C@@H](C)[C@@H](O)[C@@H](C)[C@H](OC(C)=O)[C@@H]1C | Mycobacterium marinum | microbial growth |  |  | MIC90 | 10 µM (≈ 8.23 µg/mL) |
| CC(C)(C#Cc1ccc(-c2ccc(Cl)c3c(NS(C)(=O)=O)nn(CC(F)(F)F)c23)c([C@H](CC2CCCCC2)NC(=O)Cn2nc(C(F)(F)F)c3c2C(F)(F)[C@H]2C[C@@H]32)n1)S(C)(=O)=O | Human immunodeficiency virus 1 | viral replication, inhibitor |  |  | EC50 | 0.0007 µM |
| CCCNc1c2c([nH]c(=O)c1C(=O)OCC)CCC2 | Human immunodeficiency virus 1 | viral replication, inhibitor | IIIB | 72 h | EC50 | 30.6 µM |
| CC(C)(C#Cc1ccc(-c2ccc(Cl)c3c(NS(C)(=O)=O)nn(CC(F)(F)F)c23)c([C@@H](CC2CCCC2)NC(=O)Cn2nc(C(F)(F)F)c3c2C(F)(F)[C@H]2C[C@@H]32)n1)S(C)(=O)=O | Human immunodeficiency virus 1 | viral replication, inhibitor |  |  | EC50 | 0.0123 µM |
| O=c1[nH]ncc(NN=Cc2cn(-c3ccccc3)nc2-c2ccccc2)c1Cl | CCRF-CEM | cell growth or viability |  | 48 h | CC50 | 4.78 µM |
| CCOC(=O)c1c(NCCCCN)c2c([nH]c1=O)CCC2 | Human immunodeficiency virus 1 | viral replication, inhibitor | IIIB | 72 h | EC50 | > 100 µM |
| Cc1cc(/C=C/C#N)cc(C)c1Nc1ccnc(Nc2ccc(C#N)cc2)n1 | Human immunodeficiency virus 1 | viral replication, inhibitor | TZM-bl, IIIB | 48 h | EC50 | 0.00089 µM |
| O=C(N[C@@H](CSCc1ccccc1)C(=O)NO)c1ccccc1 | HCC4006 | cell growth or viability, MTT |  | 48 h | IC50 | 68.2 µM |
| CCOC(=O)c1c(N(CC)CC)c2c([nH]c1=O)CCC2 | Human immunodeficiency virus 1 | viral replication, inhibitor | IIIB | 72 h | EC50 | 79.3 µM |
| CC(=O)ON=C1C=CC(=C(C#N)c2ccccc2)C=C1 | HDF-1 | cell growth or viability, MTT |  | 72 h | IC50 | 24 µg/mL |
